Source: PubChem
Apaf1 activ: activators of human Apaf-1 apoptosome; AID 489031; activity change, negative = activation, % at 20 µM; actives 0.31% (n = 330,000); Apaf-1 apoptosome caspase-3 activation, DEVD-Rh110 fluorescence; stronger effect = lower value;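 active = activity change at or below -40% at 20 µM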
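System: Reconstituted apoptosome of Apaf-1, cytochrome c, caspase-9, procaspase-3 | Reagent: dATP, cytochrome c, and (Z-DEVD)2-Rh110 caspase-3 substrate | Times: 30 min compound preincubation and 50 min reaction, both room temperature | Detection: Caspase-3-released Rh110 fluorescence, 540 nm emission, 480 nm excitation | Measure: Caspase-3 activity via Apaf-1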
Rh110 act interf: Rh110 signal interference in Apaf-1 activator counter-screen; shares compounds with Apaf1 activ; fluorescence interference (activity change), % at 20 µM, hits read low; Rh110 fluorescence interference, quenched caspase reaction, Ex480/Em540; 980 tested, under 10 active;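 active = mean activity change at or below -40% when tested at 20 µM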
Apaf-1 act conf2: confirmation of human Apaf-1 activators. shares compounds with Apaf1 activ. reconstituted apoptosome caspase-3 activity, DEVD-Rh110 fluorescence; stronger effect = lower value. activity change, negative = activation, % at 20 µM. actives 5% (n = 980). AID 504617;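 active = mean activity change at or below -40%, meaning activation of 40% or more, at 20 µM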
Numbers without * were called inactive; x = no result given. Only a sample is shown.

SMILES | Apaf1 activ | Rh110 act interf | Apaf-1 act conf2
O=C(OCC(=O)N1CCC(c2ccccc2)=N1)c1ccc([N+](=O)[O-])s1 | 52 | x | x
Cc1cccc(NC2=C(NCCO)C(=O)c3ccccc3C2=O)c1 | 56 | x | x
COCc1c(C(=O)OCC(=O)NCCN2C(=O)CSC2=O)oc2ccccc12 | -67* | -4 | 5
COc1ccc(CCNC(=O)C(=O)NCC2CCCN2S(=O)(=O)c2ccc(OC)cc2)cc1 (stereo not given) | 61 | x | x
Cc1cccc(-c2nnc3sc(-c4ccccc4C)nn23)c1 | -49* | 6 | 26
CS(=O)(=O)N(CC(=O)N1CCc2ccccc2C1)c1cccc(Br)c1 | -258* | 2 | 14
Cc1[nH]c2ccc(C(=O)NCC(C)(C)N3CCOCC3)cc2c1C | -519* | 0 | 8
Nc1cc(N)c(OCC(F)(F)F)cc1OCC(F)(F)F | 84 | x | x
COCCNC(=O)c1onc(CSc2ccccc2)c1C(=O)O | -44* | -7 | 10
Cc1ccc(C2(C)NC(=O)N(CC(=O)Nc3ccc4[nH]c(=O)[nH]c4c3)C2=O)cc1 (stereo not given) | -58* | 12 | -5
CCCCCCCCCCn1c2c(c(=N)c3c1CCC3)CCC2 | 74 | x | x
CC[C@@H](C)[C@@H]1CN([C@@H](C)CN2CCC[C@H]2CN2C(N)=NC[C@@H]2Cc2ccccc2)C(=N)N1CCc1ccc(Cl)c(Cl)c1 | 71 | x | x
Cc1cccc(NC(=O)NC2CCCc3ccccc32)c1 (stereo not given) | -379* | 1 | 0
CCOC(=O)N1CCN(S(=O)(=O)N2CCCC(C(=O)NCCCN3CCCCC3CC)C2)CC1 (stereo not given) | -61* | 1 | 18
O=C(CCC1N=C2c3ccccc3N=C(SCc3ccc(Cl)cc3)N2C1=O)NCc1ccco1 (stereo not given) | 41 | x | x
NNC(=O)c1ccc(Cn2cc(Br)c(N)n2)cc1 | -40* | 4 | 5
Cc1ccc(-n2c(N)c(C(=O)Nc3c(C)n(C)n(-c4ccccc4)c3=O)c3nc4ccccc4nc32)cc1C | 42 | x | x
CCOc1cccc2sc(N(CCCN(C)C)C(=O)c3ccc(S(=O)(=O)N4CCc5ccccc5C4)cc3)nc12 | 62 | x | x
C=CCn1c(NC(=O)c2ccccc2Cl)c(C#N)c2nc3ccccc3nc21 | 96 | x | x
O=C1CN(C(=O)c2cnccn2)c2ccccc2N1 | -47* | 16 | 11
COc1ccc(C[C@H]2CN3C(=NC[C@H]3Cc3ccccc3)N2CCNC(=O)c2ccc(C)c(Br)c2)cc1 | 43 | x | x
O=C(Nc1ccccc1C(=O)Nc1cccnc1)c1ccccc1 | -166* | 9 | 14
COCCCNC(=O)c1c(N)n(-c2cccc(S(N)(=O)=O)c2)c2nc3ccccc3nc12 | 43 | x | x
Cc1c(N=Cc2cccs2)c(=O)n(-c2ccccc2)n1C | -182* | 1 | 8
O=C1C(=C(O)c2ccccc2)C(=O)c2ccccc21 | 41 | x | x
SMILES | Apaf1 activ | Rh110 act interf | Apaf-1 act conf2
CC(C)=CCC/C(C)=C/CNC(=O)C[C@H]1C[C@H](C(=O)N2CCOCC2)[C@@]2(C)c3[nH]c4ccc(Cl)cc4c3CCN2C1=O | 42 | x | x
CC1=[N+](C)c2ccc3ccccc3c2C1(C)C | 42 | x | x
OCC1(Cc2ccccc2)CCN(Cc2ccc(-c3ccco3)cc2)CC1 | -82* | -1 | 5
CCC[C@@H](CN1CCC[C@H]1CN1C(N)=NC[C@H]1C(C)C)N1C[C@@H](Cc2ccccc2)N(CCCC2CCCC2)C1=N | 46 | x | x
C=CC(=C)CC(NC)c1ccccc1 (stereo not given) | -48* | 6 | 1
NC1=NC[C@@H](CC2CCCCC2)N1CCc1cc(C(F)(F)F)cc(C(F)(F)F)c1 | 79 | x | x
CNC[C@H](Cc1cccc2ccccc12)NC[C@H](CCSC)NCC1CCC(C(C)(C)C)CC1 (stereo not given in full) | 65 | x | x
O=C1Nc2ccccc2N2CCCC12 (stereo not given) | 78 | x | x
Cc1cc(C(C)(C)CC(C)(C)C)ccc1OCCOCC[N+](C)(C)Cc1ccccc1 | 86 | x | x
COc1cccc(CNC(=O)CN2C(=O)COc3ccc(S(=O)(=O)N4CCCC4)cc32)c1 | -82* | 0 | 6
O=[N+]([O-])c1c(Nc2ccccn2)cc(Cl)c2nonc12 | 91 | x | x
CCCN(CC(=O)Nc1ccccc1C)C(=O)c1sc2ccccc2c1Cl | 61 | x | x
CCC(C)Sc1ccc(-c2nc3cnccn3c2NC2CCCCC2)cc1 (stereo not given) | 45 | x | x
O=C(N/N=C\c1ccc(-c2ccccc2[N+](=O)[O-])o1)C1COc2cc3ccccc3cc2O1 (stereo not given) | 81 | x | x
CC(C)(C)NS(=O)(=O)c1ccc(CCC(=O)O)cc1 | -99* | x | x
COc1ccc(C[C@H]2CN3C(=NC[C@@H]3Cc3ccccc3)N2CCNC(=O)c2ccc(C)c(Br)c2)cc1 | 65 | x | x
Oc1ccc(C[C@H]2CNCCN2CCCCC2CCCCC2)cc1 | 41 | x | x
O=C(NCCc1ccccc1)c1ccccc1SCC(=O)N1CCCC1 | 60 | x | x
Cc1cccc(N(Cc2ccccc2)C(=O)C2CCN(C(=O)c3ccccc3C)CC2)c1 | 48 | x | x
Cc1ccc(C(=O)NC(C)c2nc3ccccc3n2CC(=O)Nc2c(C)cc(C)cc2C)cc1 (stereo not given) | -100* | x | x
Cc1nn(-c2ccccc2)c2c1C(c1ccccc1)C(C#N)=C(N)O2 (stereo not given) | 97 | x | x
CC1=NN(c2ccc(S(=O)(=O)O)cc2Cl)C(=O)C1 | 66 | x | x
CCOC(=O)COc1ccc(S(=O)(=O)NCC2CCCO2)cc1 (stereo not given) | -185* | 0 | 8
O=C(CCNC(=O)c1ccc(Cl)cc1)NCCCN1CCOCC1 | 48 | x | x
COc1ccc([C@@H]2CC=C(C(=O)O)[C@H](c3cccc(Cl)c3)N2S(=O)(=O)c2ccc(Cl)cc2)cc1 | -73* | -3 | 19
SMILES | Apaf1 activ | Rh110 act interf | Apaf-1 act conf2
COc1cc(/C=C2/C(=O)N(c3ccccc3)N=C2C)ccc1OS(=O)(=O)c1ccccc1 | 95 | x | x
COc1ccc(-n2c(N)c(C(=O)NCc3ccco3)c3nc4ccccc4nc32)c(OC)c1 | 65 | x | x
C[C@H](CCC(=O)O)[C@H]1CC[C@H]2[C@@H]3[C@H](O)C[C@@H]4C[C@H](O)CC[C@]4(C)[C@H]3C[C@H](O)[C@]12C | -3 | x | x
CN1CCCC1CCNc1ccc2sc3ccccc3c(=O)c2c1 (stereo not given) | 44 | x | x
O=C1C(=O)N(CCN2CCOCC2)C(c2ccc([N+](=O)[O-])cc2)/C1=C(/O)c1ccc2c(c1)OCO2 (stereo not given) | -319* | -7 | 12
COc1ccc(-n2c(C)cc(/C=N/Nc3nnc(C)n3N)c2C)cc1 | 53 | x | x
CCOC(=O)c1c(C)n(-c2ccc(C)cc2)c2c(C(C(C)=O)C(=O)O)c(Br)c(O)c(O)c12 (stereo not given) | 50 | x | x
COc1ccc(S(=O)(=O)Nc2cc(SCC(=O)O)c(O)c3ccccc23)cc1 | 85 | x | x
S=C(Nc1ccc(Cl)cc1)Nc1cccc2cnccc12 | 83 | x | x
CN(CCC#N)C(=O)COC(=O)c1cc(Cl)cc(Cl)c1N | -63* | 11 | 17
Nc1ccccc1C(=O)Nc1cccc2ccccc12 | -114* | -9 | 16
COC(=O)CCC(=O)OC1(C)C(=O)C=C2C=C(C3CC3)N(CC(C)C)C=C2C1=O (stereo not given) | 53 | x | x
Nc1ccc2nc(-c3ccccc3)c(-c3ccccc3)nc2c1 | 65 | x | x
CCOc1ccccc1NC(=O)c1cc(-c2ccccn2)nc2ccccc12 | 53 | x | x
C#CCOCCOCCOCCNc1nc(N2CCN(C(=O)CCCCCCCCCCNC(=O)Cn3cc(CCCCCN)nn3)CC2)nc(N2CCN(C(=O)CCCCCCCCCCNC(=O)[C@@H]([C@H](C)O)n3cc(C)nn3)CC2)n1 | 49 | x | x
